Test results taken from ChEMBL document CHEMBL3739331, “Synthesis and Bioactivities of Kanamycin B-Derived Cationic Amphiphiles” (J Med Chem, 2015).
Values after ≈ are worked out from the molar mass of the structure shown. Active and inactive are the calls of the source. The rule behind the calls is not given here.

Columns and labels:
[1] = system: Candida albicans; assay: Antifungal activity against azole-resistant Candida albicans ATCC 90819 after 48 hrs in presence of posaconazole by checkerboard microdilution assay; type: functional; conditions: ATCC 90819, 48 h
Outline: (§1)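 Checkerboard combinations of the aminoglycoside amphiphile with posaconazole against yeast strains, run in duplicate. Each agent's MIC is taken alone and in combination. The fractional inhibitory concentration index (FICI) is calculated to classify the interaction.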

[2] = system: Candida albicans; assay: Antifungal activity against azole-susceptible Candida albicans ATCC MYA-2310 after 48 hrs in presence of posaconazole by checkerboard microdilution assay; type: functional; conditions: ATCC MYA-2310, 48 h; outline: as §1
[3] = system: Candida albicans; assay: Antifungal activity against azole-resistant Candida albicans MYA-1237 after 48 hrs in presence of posaconazole by checkerboard microdilution assay; type: functional; conditions: MYA-1237, 48 h; outline: as §1
[4] = system: Candida albicans; assay: Antifungal activity against azole-resistant Candida albicans MYA-1003 after 48 hrs in presence of posaconazole by checkerboard microdilution assay; type: functional; conditions: MYA-1003, 48 h; outline: as §1
[5] = system: Candida albicans; assay: Antifungal activity against azole-resistant Candida albicans ATCC 64124 at sub-MIC measured over 24 hrs by time-kill assay; type: functional, organism-based
Outline: (§2)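 Time-kill assay on C. albicans ATCC 64124 cultures exposed to test compound at 1/2 MIC, MIC and higher concentrations. Amphotericin B at 1 μg/mL and a no-drug culture serve as controls. CFU are counted at intervals over 24 h.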

[6] = system: Candida albicans; assay: Antifungal activity against azole-resistant Candida albicans ATCC 64124 at MIC measured after 6 hrs by time-kill assay; type: functional; outline: as §2
[7] = system: Candida albicans; assay: Antifungal activity against azole-resistant Candida albicans ATCC 64124 assessed as cell death after 12 hrs by time-kill assay; type: functional, organism-based; outline: as §2
[8] = system: Candida albicans; assay: Antifungal activity against azole-resistant Candida albicans ATCC 64124 assessed as cell membrane permeabilization at twice the MIC after 1 hr by propidium iodide-staining based fluorescence microscopic analysis (reference value: <2%); type: functional
[9] = Hemolytic activity against mouse RBC at 7.8 ug/ml after 60 mins; type: ADME, cell-based, Erythrocyte; conditions: red blood cells, read-out: Activity
[10] = Hemolytic activity against mouse RBC at 500 ug/ml after 60 mins; type: ADME, cell-based, Erythrocyte; conditions: red blood cells, read-out: Activity
[11] = system: A549; assay: Cytotoxicity against human A549 cells after 24 hrs by resazurin assay; type: cell-based; conditions: Homo sapiens, A549, 24 h
[12] = Cytotoxicity against human BEAS2B cells after 24 hrs by resazurin assay; type: cell-based, BEAS-2B; conditions: Homo sapiens, BEAS-2B
[13] = system: Klebsiella pneumoniae; assay: Antibacterial activity against Klebsiella pneumoniae ATCC 27736 by microdilution method; type: functional
Outline: (§3)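 Broth microdilution MIC against the named bacterial strain, reported in μg/mL; each determination run at least in duplicate.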

[14] = Activity of AAC(3)-4 (unknown origin) assessed as compound acetylation activity by Ellman's method
[15] = system: Candida albicans; assay: Antifungal activity against azole-resistant Candida albicans ATCC 64124 assessed as cell membrane permeabilization at 1 times MIC after 1 hr by propidium iodide-staining based fluorescence microscopic analysis (reference value: <2%); type: functional
[16] = system: Bacillus subtilis; assay: Antibacterial activity against Bacillus subtilis 168 by microdilution method; type: functional; conditions: subsp. subtilis str. 168; outline: as §3
[17] = system: Listeria monocytogenes; assay: Antibacterial activity against Listeria monocytogenes ATCC 19115 by microdilution method; type: functional; outline: as §3
[18] = system: Staphylococcus aureus; assay: Antibacterial activity against methicillin-resistant Staphylococcus aureus by microdilution method; type: functional
Outline: (§4)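 Broth microdilution MIC, in μg/mL, against a panel of Gram-positive and Gram-negative strains. Run at least in duplicate.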

[19] = system: Staphylococcus aureus; assay: Antibacterial activity against Staphylococcus aureus NRS382 (USA 100) by microdilution method; type: functional; outline: as §3
[20] = system: Staphylococcus aureus; assay: Antibacterial activity against Staphylococcus aureus NRS383 (USA 200) by microdilution method; type: functional; outline: as §3
[21] = system: Staphylococcus aureus; assay: Antibacterial activity against Staphylococcus aureus NRS385 (USA 300) by microdilution method; type: functional; outline: as §4
[22] = system: Staphylococcus epidermidis; assay: Antibacterial activity against Staphylococcus epidermidis ATCC 12228 by microdilution method; type: functional; outline: as §3
[23] = system: Acinetobacter baumannii; assay: Antibacterial activity against Acinetobacter baumannii ATCC 19606 by microdilution method; type: functional; outline: as §3
[24] = system: Enterobacter cloacae; assay: Antibacterial activity against Enterobacter cloacae ATCC 13047 by microdilution method; type: functional; outline: as §3
[25] = system: Escherichia coli; assay: Antibacterial activity against Escherichia coli MC1061 by microdilution method; type: functional; outline: as §4
[26] = system: Pseudomonas aeruginosa; assay: Antibacterial activity against Pseudomonas aeruginosa ATCC 27853 by microdilution method; type: functional; outline: as §3
[27] = system: Salmonella enterica; assay: Antibacterial activity against Salmonella enterica ATCC 14028 by microdilution method; type: functional; outline: as §3
[28] = system: Bacillus subtilis subsp. subtilis str. 168; assay: Activity of Bacillus subtilis 168 APH(2'')-1a assessed as compound phosphorylation activity by Ellman's method
[29] = Activity of AAC(6')-1e/APH(2'')-1a (unknown origin) assessed as compound acetylation activity by Ellman's method
[30] = system: Serratia marcescens; assay: Activity of Serratia marcescens AAC(6')-2d assessed as compound acetylation activity by Ellman's method
[31] = system: Mycobacterium tuberculosis; assay: Activity of Mycobacterium tuberculosis AAC(2')-1c assessed as compound acetylation activity by Ellman's method
[32] = system: Mycobacterium tuberculosis; assay: Activity of Mycobacterium tuberculosis Eis assessed as compound acetylation activity by Ellman's method
[33] = Activity of Mycobacterium tuberculosis AAC(2')-1c/AAC(3)-4 (unknown origin) assessed as compound conversion to 3'-acetylated product incubated for 20 hrs by TLC analysis
[34] = Activity of Mycobacterium tuberculosis AAC(2')-1c/Serratia marcescens AAC(6')-2d assessed as compound conversion to 6'-monoacetylated product incubated for 20 hrs by TLC analysis
[35] = Activity of AAC(3)-4 (unknown origin)/Serratia marcescens AAC(6')-2d assessed as compound conversion to 3'-acetylated product incubated for 20 hrs by TLC analysis
[36] = Activity of Mycobacterium tuberculosis AAC(2')-1c/AAC(3)-4 (unknown origin)/Serratia marcescens AAC(6')-2d (unknown origin) assessed as compound conversion to 3'-monoacetylated product incubated for 20 hrs by TLC analysis
[37] = system: Candida albicans; assay: Antifungal activity against azole-resistant Candida albicans ATCC 10231 after 48 hrs by microbroth dilution method; type: functional; conditions: ATCC 10231, 48 h
Outline: (§5)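 Yeast MIC by broth microdilution, run in duplicate. The aminoglycoside compounds are read as MIC-0 (complete inhibition). Azoles are read as MIC-2 (50% inhibition).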

[38] = system: Candida albicans; assay: Antifungal activity against azole-resistant Candida albicans ATCC 64124 after 48 hrs by microbroth dilution method; type: functional; conditions: ATCC 64124, 48 h; outline: as §5
[39] = system: Candida albicans; assay: Antifungal activity against azole-susceptible Candida albicans ATCC MYA-2876 after 48 hrs by microbroth dilution method; type: functional; conditions: ATCC MYA-2876, 48 h; outline: as §5
[40] = system: Candida albicans; assay: Antifungal activity against azole-resistant Candida albicans ATCC 90819 after 48 hrs by microbroth dilution method; type: functional; conditions: ATCC 90819, 48 h; outline: as §5
[41] = system: Candida albicans; assay: Antifungal activity against azole-susceptible Candida albicans ATCC MYA-2310 after 48 hrs by microbroth dilution method; type: functional; conditions: ATCC MYA-2310, 48 h; outline: as §5
[42] = system: Candida albicans; assay: Antifungal activity against azole-resistant Candida albicans MYA-1237 after 48 hrs by microbroth dilution method; type: functional; conditions: MYA-1237, 48 h; outline: as §5
[43] = system: Candida albicans; assay: Antifungal activity against azole-resistant Candida albicans MYA-1003 after 48 hrs by microbroth dilution method; type: functional; conditions: MYA-1003, 48 h; outline: as §5
[44] = system: Aspergillus nidulans; assay: Antifungal activity against Aspergillus nidulans ATCC 38163 after 48 hrs by microbroth dilution method; type: functional; conditions: ATCC 38163, 48 h
Outline: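 Filamentous fungus MIC by broth microdilution, run in duplicate. All compounds are read as MIC-0 (complete inhibition).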

[45] = system: Candida albicans; assay: Antifungal activity against azole-resistant Candida albicans ATCC 10231 after 48 hrs in presence of posaconazole by checkerboard microdilution assay; type: functional; conditions: ATCC 10231, 48 h; outline: as §1
[46] = system: Candida albicans; assay: Antifungal activity against azole-resistant Candida albicans ATCC 64124 after 48 hrs in presence of posaconazole by checkerboard microdilution assay; type: functional; conditions: ATCC 64124, 48 h; outline: as §1
[47] = system: Candida albicans; assay: Antifungal activity against azole-susceptible Candida albicans ATCC MYA-2876 after 48 hrs in presence of posaconazole by checkerboard microdilution assay; type: functional; conditions: ATCC MYA-2876, 48 h; outline: as §1

CCCCCCCCCCCCCCSC[C@@H]1O[C@@H](O[C@@H]2[C@@H](O)[C@H](O[C@@H]3O[C@@H](CN)[C@H](O)[C@@H](O)[C@@H]3N)[C@@H](N)C[C@H]2N)[C@@H](O)[C@H](N)[C@H]1O (stereo in doubt)
MIC [1]: 1 µg/mL
MIC [2]: 1 µg/mL
MIC [3]: 1 µg/mL
MIC [4]: 2 µg/mL
Activity [5]: Active
LCK [6]: >=2
Activity [7]: Active
Activity [8]: 49%
hemolysis at 1 h, 7.8 ug/ml [9]: 15%
hemolysis at 1 h, 500 ug/ml [10]: 73%
IC50 [11]: > 62.5 µg/mL
IC50 [12]: > 62.5 µg/mL
MIC [13]: > 128 µg/mL
Activity [14]: inactive
Activity [15]: 84%
MIC [16]: > 128 µg/mL
MIC [17]: 0.5 µg/mL (≈ 0.718 µM)
MIC [18]: 32 µg/mL (≈ 46 µM)
MIC [19]: 32 µg/mL (≈ 46 µM)
MIC [20]: 8 µg/mL (≈ 11.5 µM)
MIC [21]: 16 µg/mL (≈ 23 µM)
MIC [22]: > 128 µg/mL
MIC [23]: > 128 µg/mL
MIC [24]: 128 µg/mL (≈ 184 µM)
MIC [25]: > 128 µg/mL
MIC [26]: 64 µg/mL (≈ 92 µM)
MIC [27]: 32 µg/mL (≈ 46 µM)
Activity [28]: inactive
Activity [29]: inactive
Activity [30]: inactive
Activity [31]: inactive
Activity [32]: inactive
Activity [33]: Active
Activity [34]: Active
Activity [35]: Active
Activity [36]: Active
MIC [37]: 7.8 µg/mL (≈ 11.2 µM)
MIC [38]: 7.8 µg/mL (≈ 11.2 µM)
MIC [39]: 7.8 µg/mL (≈ 11.2 µM)
MIC [40]: 15.6 µg/mL (≈ 22.4 µM)
MIC [41]: 7.8 µg/mL (≈ 11.2 µM)
MIC [42]: 7.8 µg/mL (≈ 11.2 µM)
MIC [43]: 7.8 µg/mL (≈ 11.2 µM)
MIC [44]: ≤ 1.95 µg/mL
MIC [45]: 4 µg/mL
MIC [46]: 1 µg/mL
MIC [47]: 1 µg/mL
